The results in this text go back to ChEMBL document CHEMBL2331214, “Structure-Based Design and Synthesis of an HIV-1 Entry Inhibitor Exploiting X-Ray and Thermodynamic Characterization” (ACS Med Chem Lett, 2013).

Series [1] is described as follows: Binding affinity to HIV1 full length gp120 by isothermal titration calorimetric assay. Also on record: species or system Human immunodeficiency virus 1. The method, boiled down: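 ITC titration of full-length monomeric gp120 with ligand at 25 °C.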
Series [2] is described as follows: Inhibition of HIV1 isolate YU2 gp120 binding to human CD4 expressed in dog CF2Th cells coexpressing CCR5 after 2 to 4 hrs by luciferase reporter gene assay. It is filed as cell-based, Human immunodeficiency virus type 1 (isolate YU2). A digest of the protocol: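 HIV-1 YU2 infection of Cf2Th cells expressing CD4 and CCR5; the IC50 is for inhibition of viral entry.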
Background: Reporter assays use an easily measured gene product as a stand-in for the process of interest.

For series [3], the system named is Human immunodeficiency virus 1. As to the kind of experiment: Activation of HIV1 isolate YU2 infectivity in CD4 negative dog CF2Th cells expressing CCR5 by luciferase reporter gene assay relative to TS-2-224. The format is organism-based. Conditions: human immunodeficiency virus 1, cf2th.
Series [4] in a line: Inhibition of AMLV gp120 binding to human CD4 expressed in canine CF2Th cells coexpressing CCR5 after 2 to 4 hrs by luciferase reporter gene assay. It is filed as cell-based, Amphotropic murine leukemia virus.
The subject of series [5] is Human immunodeficiency virus 1. As to the kind of experiment: Activation of HIV1 isolate YU2 infectivity in CD4 negative dog CF2Th cells expressing CCR5 by luciferase reporter gene assay relative to NBD556. The format is organism-based. Conditions: human immunodeficiency virus 1, cf2th. A digest of the protocol:
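HIV-1 YU2 infection of CD4-negative Cf2Th-CCR5 cells; relative activation of viral infectivity is normalized to the reference CD4-mimetic agonist.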

Series [6] deals with Human immunodeficiency virus 1. As to the kind of experiment: Antiviral activity against 0.01 to 0.1 MOI HIV1 Env-pseudovirus Clade B infected in human TZM-bl cells after 30 mins by luciferase assay. The format is functional, organism-based. Particulars: Human immunodeficiency virus 1, Clade B, 0.5 h. The method, boiled down:
(§1)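 Neutralization breadth is tested against a panel of 42 diverse Tier 2 clade B and C Env-pseudoviruses. IC50 values are summarized as geometric mean titers for the sensitive strains.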

For series [7], the system named is Human immunodeficiency virus 1. As to the kind of experiment: Antiviral activity against 0.01 to 0.1 MOI HIV1 Env-pseudovirus Clade C infected in human TZM-bl cells after 30 mins by luciferase assay. It is filed as functional, organism-based. Particulars: Human immunodeficiency virus 1, Clade C, 0.5 h. A digest of the protocol:
as §1

Some results are limits rather than exact numbers.

Consider `N=C(N)N[C@H]1Cc2ccccc2[C@@H]1NC(=O)C(=O)Nc1ccc(Cl)c(F)c1.O=CO`, for which binding in series [1] was put at a Kd of 0.25 µM. Moreover, the IC50 in series [2] was 22.9 µM; in series [4], more than 100 µM. For the same molecule, the “fold change (FC)” value in series [3] is 0.1.
On the same counts, the results for `N=C(N)N[C@@H]1Cc2ccccc2[C@H]1NC(=O)C(=O)Nc1ccc(Cl)c(F)c1.O=CO` are 0.3 µM, 21.3 µM, more than 100 µM and 0.
Turning to `N=C(N)NCC[C@@H]1Cc2ccccc2[C@H]1NC(=O)C(=O)Nc1ccc(Cl)c(F)c1.O=CO`, in series [5], the “fold change (FC)” value is listed as 0. The Kd in series [1] amounted to 2 µM. Moreover, the values for the IC50 in series [2] and in series [4] were 68.5 µM and more than 100 µM, respectively.
The like results for `N=C(N)NC[C@@H]1Cc2ccccc2[C@H]1NC(=O)C(=O)Nc1ccc(Cl)c(F)c1.O=CO` were, in that order, 0.11, 6.2 µM, 37.9 µM and more than 100 µM.
On the same counts, the results for `N=C(N)NCC[C@H]1Cc2ccccc2[C@@H]1NC(=O)C(=O)Nc1ccc(Cl)c(F)c1.O=CO` are 0.17, 0.34 µM, 28.2 µM and more than 100 µM.
Turning to `N=C(N)NC[C@H]1Cc2ccccc2[C@@H]1NC(=O)C(=O)Nc1ccc(Cl)c(F)c1.O=CO`, the IC50 was 1.7 µM in series [6], 14 µM in series [7], 2.3 µM in series [2] and more than 100 µM in series [4]. Moreover, in series [5], the “fold change (FC)” value came out at 0. The Kd in series [1] is 0.11 µM.
Molecule `N=C(N)NCC1Cc2ccccc2C1NC(=O)C(=O)Nc1ccc(Cl)c(F)c1` (racemic) gave an IC50 in series [2] of 10.3 µM.

As usually defined, the Kd is the constant that tells how readily two partners part at equilibrium. A low value points to a tighter complex. A word on the IC50: it is the concentration at which inhibition is half-maximal. Higher therefore signals lower potency.
